EBNA-1 inhibitor: blocks EBNA-1 binding to DNA | EBNA-1 DNA binding, fluorescence polarization | inhibition, % at 14.8 µM | actives 0.34% (n = 300,000) | AID 1950; in the data active means inhibition above about 28%
PfM18AAP inh: blocks P. falciparum M18 aspartyl aminopeptidase; recombinant PfM18AAP, H-Glu-NHMec fluorogenic cleavage; inhibition, % at 7.35 µM; actives 1.2% (n = 290,000); AID 1822;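 active means inhibition above the campaign mean inhibition over all tested compounds plus 3 SD, cut at about 28% in these data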
ZTA DNA inh: blocks Epstein-Barr virus ZTA, an EBNA-1 counter-screen; P03206; ZTA-DNA binding, fluorescence polarization; inhibition, % at 11 µM; actives 0.15% (n = 320,000); in the data active means inhibition above about 33%
Target sequence (P03206 whole entry, looked up): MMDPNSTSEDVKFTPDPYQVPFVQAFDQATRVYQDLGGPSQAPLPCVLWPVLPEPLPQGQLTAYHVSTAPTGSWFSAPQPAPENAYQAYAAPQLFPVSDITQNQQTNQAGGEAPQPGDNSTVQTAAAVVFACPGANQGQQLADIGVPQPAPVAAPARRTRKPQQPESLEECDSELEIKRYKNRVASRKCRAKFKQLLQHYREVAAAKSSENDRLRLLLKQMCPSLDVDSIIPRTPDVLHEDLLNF
NS3 helicase inh: blocks Hepatitis C virus NS3 helicase unwinding. inhibition, % at 10.9 µM. NS3 helicase DNA unwinding, Cy5 molecular beacon fluorescence. actives 0.56% (n = 290,000);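 active means inhibition above the mean of all tested compounds plus 3 SD, set per campaign, cut at about 35% in these data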
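test system = hepatitis C virus NS3 helicase domain fragment enzyme | reagent = annealed dual-labelled DNA beacon duplex, ATP-started | times = 1 h at 25 °C | detection = Cy5 fluorescence, 0 and 60 min reads | read-out basis = percent inhibition from t60/t0 fluorescence ratio | control set = DMSO and thioflavine S | replication = one well per compound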
core dimer inh: HCV core protein dimerization inhibition; TR-FRET GST/Flag-core106 dimerization, 1536-well; inhibition, % at 5 µM; actives 0.33% (n = 300,000); AID 1899;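 active means inhibition above the mean of all tested compounds plus 3 SD, set per screening campaign, cut at about 45% in these data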
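test system = GST/Flag-tagged HCV core106 proteins | probe or stimulus = Eu donor and XL665 acceptor anti-tag antibodies | times = compound-protein-antibody incubation 4 h at 22.5 °C | signal = TR-FRET, excitation 340 nm, emission 617 and 671 nm | measure = percent inhibition of core106 dimerization signal | controls = wells lacking GST-core106 and wells with excess unlabelled core106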
ALR H2O2 inh: inhibitors of human sulfhydryl oxidase ALR; purified ALR, DTT oxidation, H2O2 HRP-luminol luminescence; inhibition, % (no concentration beside the values); actives 3.8% (n = 290,000);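 active means mean replicate inhibition above about 79%, with every replicate also reaching it, limit read from the data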
Target sequence (P55789 whole entry, looked up): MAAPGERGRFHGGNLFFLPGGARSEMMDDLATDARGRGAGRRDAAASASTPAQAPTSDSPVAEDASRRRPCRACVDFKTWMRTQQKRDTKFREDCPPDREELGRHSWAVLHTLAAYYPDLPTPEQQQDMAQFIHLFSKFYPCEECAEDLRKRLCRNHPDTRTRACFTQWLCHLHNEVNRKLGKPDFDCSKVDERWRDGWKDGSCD
A number is an active result. Most compounds without a hit are left out; they make up all but 5.2% or so of the library.

What do the screens show for `Cn1c(SCC(=O)c2cc3ccccc3o2)nnc1-c1ccccc1`?
EBNA-1 inhibitor: inactive; PfM18AAP inh: inactive; ZTA DNA inh: inactive; NS3 helicase inh: inactive; core dimer inh: inactive; ALR H2O2 inh: 97

What do the screens show for `S=c1[nH]c2ccccc2n2cccc12`?
EBNA-1 inhibitor: inactive; PfM18AAP inh: inactive; ZTA DNA inh: inactive; NS3 helicase inh: inactive; core dimer inh: 55; ALR H2O2 inh: inactive

What do the screens show for `Cc1ccnc(N2CCC(C(=O)NNC(=O)COc3cccc4ccccc34)CC2)n1`?
EBNA-1 inhibitor: inactive; PfM18AAP inh: inactive; ZTA DNA inh: inactive; NS3 helicase inh: inactive; core dimer inh: inactive; ALR H2O2 inh: inactive

What do the screens show for `CCOc1ccccc1NC(=O)C1CCN(S(C)(=O)=O)CC1`?
EBNA-1 inhibitor: inactive; PfM18AAP inh: inactive; ZTA DNA inh: inactive; NS3 helicase inh: inactive; core dimer inh: inactive; ALR H2O2 inh: inactive

How did CC[N+](C)(C)CC/C=C1/c2ccccc2Sc2ccc(Cl)cc21 do in these assays?
EBNA-1 inhibitor: inactive; PfM18AAP inh: inactive; ZTA DNA inh: inactive; NS3 helicase inh: inactive; core dimer inh: inactive; ALR H2O2 inh: inactive

What do the screens show for `COc1ccc(-n2c(SC)nc3sc4c(c3c2=O)CCN(C)C4)cc1`?
PfM18AAP inh: inactive; NS3 helicase inh: inactive

How did COc1ccc(NC2CCCN(C(=O)c3csc(C(C)C)n3)C2)cc1 (stereo not drawn) do in these assays?
EBNA-1 inhibitor: inactive; PfM18AAP inh: inactive; ZTA DNA inh: inactive; NS3 helicase inh: inactive; core dimer inh: inactive; ALR H2O2 inh: 99

How did CCOc1ccc(N(CC(=O)Nc2ccc(C)c(F)c2)C2=NC3CS(=O)(=O)CC3S2)cc1 (stereo not drawn) do in these assays?
EBNA-1 inhibitor: inactive; PfM18AAP inh: inactive; ZTA DNA inh: inactive; NS3 helicase inh: inactive; core dimer inh: inactive; ALR H2O2 inh: inactive

What do the screens show for `O=[N+]([O-])c1ccccc1-c1cc(-c2cc(Cl)ccc2O)n[nH]1`?
EBNA-1 inhibitor: inactive; PfM18AAP inh: inactive; ZTA DNA inh: inactive; NS3 helicase inh: inactive; core dimer inh: inactive; ALR H2O2 inh: 99

How did CC(=O)NNS(=O)(=O)c1ccc(-c2cc(C(F)(F)F)n(C)n2)s1 do in these assays?
EBNA-1 inhibitor: inactive; PfM18AAP inh: inactive; ZTA DNA inh: inactive; NS3 helicase inh: inactive; core dimer inh: inactive

Results for COc1ccc(C2C(C(C)=O)=C(O)C(=O)N2CCCn2ccnc2)cc1OC (stereo not drawn) ?
EBNA-1 inhibitor: inactive; ZTA DNA inh: inactive; core dimer inh: inactive; ALR H2O2 inh: inactive

How did Oc1cc(O)cc(-c2cc3ccc(O)cc3o2)c1 do in these assays?
EBNA-1 inhibitor: inactive; ZTA DNA inh: inactive; core dimer inh: inactive; ALR H2O2 inh: 99

What do the screens show for `CCOC(=O)c1c(NC(=S)Nc2ccccc2)sc2c1CCN(CC)C2`?
EBNA-1 inhibitor: inactive; PfM18AAP inh: inactive; ZTA DNA inh: inactive; NS3 helicase inh: inactive; core dimer inh: inactive; ALR H2O2 inh: 87

How did CCN1CCc2nc(N)sc2C1 do in these assays?
EBNA-1 inhibitor: inactive; PfM18AAP inh: 44; ZTA DNA inh: inactive; NS3 helicase inh: inactive; core dimer inh: inactive; ALR H2O2 inh: inactive

How did O=C(c1ccsc1)N1CCCC(Nc2ccc(F)c(F)c2)C1 (stereo not drawn) do in these assays?
EBNA-1 inhibitor: inactive; PfM18AAP inh: inactive; ZTA DNA inh: inactive; NS3 helicase inh: inactive; core dimer inh: inactive; ALR H2O2 inh: inactive

How did Cc1ccc2c(c1)N(C(=O)CCC(=O)NCc1cccc(F)c1)CCO2 do in these assays?
EBNA-1 inhibitor: inactive; PfM18AAP inh: inactive; ZTA DNA inh: inactive; NS3 helicase inh: inactive; core dimer inh: inactive; ALR H2O2 inh: inactive

How did O=C(CSC1=NC(=O)C(c2ccccc2)C(=O)N1)Nc1cccc(Cl)c1 (stereo not drawn) do in these assays?
EBNA-1 inhibitor: inactive; PfM18AAP inh: inactive; ZTA DNA inh: inactive; NS3 helicase inh: inactive; core dimer inh: inactive; ALR H2O2 inh: 98

How did CCC(=O)OCc1cc(=O)oc2ccc3ccccc3c12 do in these assays?
EBNA-1 inhibitor: inactive; PfM18AAP inh: inactive; ZTA DNA inh: inactive; NS3 helicase inh: inactive; core dimer inh: inactive; ALR H2O2 inh: inactive

Results for Cc1nn(-c2ccccc2)c(C)c1/C=N/NC(=O)CSc1nc2ccccc2c(=O)n1-c1ccc(Br)cc1 ?
EBNA-1 inhibitor: inactive; PfM18AAP inh: inactive; ZTA DNA inh: inactive; NS3 helicase inh: inactive; core dimer inh: 59; ALR H2O2 inh: inactive

How did O=S(=O)(NCc1ccccc1)c1cccc2nonc12 do in these assays?
EBNA-1 inhibitor: inactive; PfM18AAP inh: inactive; ZTA DNA inh: inactive; NS3 helicase inh: inactive; core dimer inh: inactive; ALR H2O2 inh: 99

How did CCCS(=O)(=O)N1CCC(C(=O)NCCN(CC)c2ccccc2)CC1 do in these assays?
EBNA-1 inhibitor: inactive; PfM18AAP inh: 31; ZTA DNA inh: inactive; NS3 helicase inh: inactive; core dimer inh: inactive; ALR H2O2 inh: inactive

What do the screens show for `COCCNC(=O)C(=O)NCC(c1ccc2c(c1)OCO2)N1CCN(c2ccc(F)cc2)CC1` (stereo not drawn)?
EBNA-1 inhibitor: inactive; PfM18AAP inh: inactive; ZTA DNA inh: inactive; NS3 helicase inh: inactive; core dimer inh: inactive; ALR H2O2 inh: inactive

How did Cn1nnnc1SCC(=O)Nc1ccc(C(=O)N2CCN(Cc3ccccc3F)CC2)cc1 do in these assays?
ZTA DNA inh: inactive

How did O=C(N/C(=C/c1cn(-c2ccccc2)nc1-c1ccccc1)C(=O)N1CCOCC1)c1ccc(Cl)cc1Cl do in these assays?
EBNA-1 inhibitor: inactive; PfM18AAP inh: inactive; ZTA DNA inh: inactive; NS3 helicase inh: inactive; core dimer inh: inactive; ALR H2O2 inh: inactive

What do the screens show for `CC(C)(C)c1nnc2sc(SC/C(O)=C(\C#N)c3nc4ccccc4[nH]3)nn2c1=O`?
EBNA-1 inhibitor: inactive; PfM18AAP inh: inactive; ZTA DNA inh: inactive; NS3 helicase inh: inactive; core dimer inh: 60

How did CC(=O)Nc1ccc2c(c1)C(C)(C)C(C)N2C (stereo not drawn) do in these assays?
EBNA-1 inhibitor: 45; PfM18AAP inh: inactive; ZTA DNA inh: 60; NS3 helicase inh: inactive; core dimer inh: inactive; ALR H2O2 inh: 99

How did O=C(Nc1ccc(S(=O)(=O)Nc2ncccn2)cc1)c1ccc(S(=O)(=O)N2CCCC2)cc1 do in these assays?
EBNA-1 inhibitor: inactive; PfM18AAP inh: inactive; ZTA DNA inh: inactive; NS3 helicase inh: inactive; core dimer inh: inactive; ALR H2O2 inh: 96

How did COC(=O)c1ccc(NC(=O)c2ccc(C)cc2)o1 do in these assays?
EBNA-1 inhibitor: inactive; PfM18AAP inh: inactive; ZTA DNA inh: inactive; NS3 helicase inh: inactive; core dimer inh: inactive; ALR H2O2 inh: 98.2

Results for COc1cccc(/C=N/NC(=O)C(C)Cn2cnc3ccccc32)c1 (stereo not drawn) ?
EBNA-1 inhibitor: inactive; PfM18AAP inh: inactive; ZTA DNA inh: inactive; NS3 helicase inh: inactive; core dimer inh: inactive

What do the screens show for `CCN(CC)CCCn1c2c(c(SCC(=O)Nc3nc4ccccc4s3)nc1=O)CCC2`?
EBNA-1 inhibitor: inactive; ZTA DNA inh: inactive; core dimer inh: inactive; ALR H2O2 inh: 99

What do the screens show for `O=Cc1ccc(-n2nncc2-c2ccc([N+](=O)[O-])cc2)cc1`?
EBNA-1 inhibitor: inactive; PfM18AAP inh: inactive; ZTA DNA inh: inactive; NS3 helicase inh: inactive; core dimer inh: inactive; ALR H2O2 inh: inactive

Results for CC(=O)N1CCN=C1SCc1ccc(Cl)cc1 ?
EBNA-1 inhibitor: inactive; PfM18AAP inh: inactive; ZTA DNA inh: inactive; NS3 helicase inh: inactive; core dimer inh: inactive; ALR H2O2 inh: 98

Results for O=C(CCCC1=NS(=O)(=O)c2ccccc2N1)Nc1ccccc1 ?
EBNA-1 inhibitor: inactive; PfM18AAP inh: inactive; ZTA DNA inh: inactive; NS3 helicase inh: inactive; core dimer inh: inactive; ALR H2O2 inh: inactive
